Data: ChEMBL document CHEMBL1240409, “Design, synthesis and evaluation of (E)-alpha-benzylthio chalcones as novel inhibitors of BCR-ABL kinase” (Bioorg Med Chem, 2010)

Experiments:
K562 = assay: Growth inhibition of human K562 cells expressing p210Bcr/Abl after 96 hrs by trypan blue exclusion assay; type: functional, cell-based; conditions: K562, 96 h
In short: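 K562 cells were kept in RPMI with 10% FBS and penicillin–streptomycin at 37 °C under 5% CO2. Cells were seeded at 1 × 10^5 cells/mL with a range of compound concentrations, using DMSO as the negative control. After 96 h, viability was counted by Trypan blue exclusion and expressed as percent of DMSO control to derive GI50.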

DU-145 = assay: Growth inhibition of human DU145 cells after 96 hrs by trypan blue exclusion assay; type: functional; conditions: DU-145, 96 h

| GI50 (K562) | GI50 (DU-145) | SMILES |
| --- | --- | --- |
| 10 µM | 10 µM | O=C(/C(=C\c1ccc(O)c([N+](=O)[O-])c1)Sc1c(F)c(F)c(F)c(F)c1F)c1ccc(Br)cc1 |
| 1 µM | 25 µM | O=C(/C(=C\c1ccc(F)c([N+](=O)[O-])c1)SCc1ccc(F)cc1)c1ccc(SCc2ccc(F)cc2)c([N+](=O)[O-])c1 |
| 1 µM | 25 µM | O=C(/C(=C\c1ccc(Cl)cc1)SCc1ccc(Br)cc1)c1ccccc1Cl |
| 1 µM | 1 µM | O=C(/C(=C\c1ccc(OCc2ccccc2)cc1)SCc1ccc(Cl)cc1Cl)c1ccc(Cl)cc1 |
| 25 µM | 25 µM | Cc1ccc(CS(=O)(=O)/C(=C/c2ccccc2Br)C(=O)c2ccc(Cl)cc2)cc1 |
| 1 µM | 1 µM | O=C(/C(=C\c1ccc(OCc2ccccc2)cc1)SCc1cccc(Cl)c1)c1ccc(Br)cc1 |
| 1 µM | 10 µM | Cc1ccsc1/C=C(\C(=O)c1ccc(Cl)cc1)S(=O)(=O)Cc1ccc(F)cc1 |
| 1 µM | 10 µM | O=C(/C(=C\c1ccccc1OCc1ccccc1)S(=O)(=O)Cc1ccc(F)cc1)c1ccc(Cl)cc1 |
| 10 µM | 10 µM | Cc1ccc(CS/C(=C/c2sccc2C)C(=O)c2ccc(Cl)cc2)cc1 |
| 1 µM | 10 µM | Cc1ccc(CS/C(=C/c2ccc(O)cc2)C(=O)c2ccc(Cl)cc2)cc1 |
| 1 µM | 10 µM | Cc1ccc(CS/C(=C/c2ccccc2F)C(=O)c2ccc(Cl)cc2)cc1 |
| 10 µM | 25 µM | COc1ccc(/C=C(\C(=O)c2ccc(Br)cc2)S(=O)(=O)c2ccc(Br)cc2)cc1 |
| 10 µM | 10 µM | COc1cc(OC)c(/C=C(/SCc2ccc(Cl)c(Cl)c2)C(=O)c2ccc(Cl)cc2)c(OC)c1 |
| 10 µM | 10 µM | COc1cc(OC)c(/C=C(/SCc2ccc(F)cc2)C(=O)c2ccc(Cl)cc2)c(OC)c1 |
| 1 µM | 10 µM | CCOc1ccc(/C=C(\C(=O)c2ccc(Br)cc2)S(=O)(=O)c2ccc(Br)cc2)c(OCC)c1 |
| 10 µM | 10 µM | Cc1ccc(S/C(=C/c2ccc[nH]2)C(=O)c2ccc(Cl)cc2)cc1 |
| 50 µM | 25 µM | Cc1ccc(S(=O)(=O)/C(=C/c2cccs2)C(=O)c2ccc(Cl)cc2)cc1 |
| 10 µM | 10 µM | Cc1ccc(S/C(=C/c2c[nH]c3ccccc23)C(=O)c2ccc(Br)cc2)cc1 |
| 50 µM | 50 µM | O=C(/C(=C\c1ccc(O)cc1O)Sc1ccccc1Br)c1ccc(Br)cc1 |
| 25 µM | 25 µM | Cc1ccc(/C=C(/SCc2ccc(Cl)cc2)C(=O)c2ccc([N+](=O)[O-])cc2)s1 |
| 50 µM | > 100 µM | CN(C)c1ccc(/C=C(/SCc2ccccc2Cl)C(=O)c2ccc(Cl)cc2)cc1 |
| 10 µM | 10 µM | CSc1ccc(/C=C(/SCc2ccc(Br)cc2)C(=O)c2ccc(C(=O)O)cc2)cc1 |
| 25 µM | 50 µM | Cc1ccc(S(=O)(=O)/C(=C/c2ccc(C)s2)C(=O)c2ccc(Cl)cc2)cc1 |
| 1 µM | 1 µM | O=C(/C(=C\c1ccc([N+](=O)[O-])c(O)c1)SCc1ccc(Br)cc1)c1ccc([N+](=O)[O-])c(Cl)c1 |
| 1 µM | 1 µM | COc1cc(C(=O)/C(=C\c2ccc([N+](=O)[O-])c(O)c2)SCc2ccc(Br)cc2)cc(OC)c1OC |

| GI50 (K562) | GI50 (DU-145) | SMILES |
| --- | --- | --- |
| 10 µM | 10 µM | O=C(/C(=C/c1ccc(Cl)cc1)Cc1c[nH]c2ccccc12)c1ccc(Cl)cc1Cl |
| 1 µM | 10 µM | Cc1ccc(CS/C(=C/c2ccccc2F)C(=O)c2ccc(Br)cc2)cc1 |
| > 50 µM | 50 µM | O=C(C(=Cc1ccc(I)cc1)S(=O)(=O)Cc1ccc(I)cc1)c1ccc(I)cc1 |
| 1 µM | 1 µM | Cc1ccc(C)c(/C=C(\C(=O)c2ccc(Br)cc2)S(=O)(=O)Cc2ccc(F)cc2)c1 |
| 10 µM | 10 µM | O=C(/C(=C\c1ccc([N+](=O)[O-])c(O)c1)SCc1ccc(Br)cc1)c1cc(Cl)ccc1O |
| 1 µM | 1 µM | O=C(O)c1ccc(C(=O)/C(=C\c2ccc(Br)c([N+](=O)[O-])c2)SCc2ccccc2Cl)cc1 |
| 10 µM | 25 µM | O=C(/C(=C\c1ccc(F)c([N+](=O)[O-])c1)S(=O)(=O)c1ccc(Br)cc1)c1ccc(Br)cc1 |
| 10 µM | 10 µM | O=C(/C(=C\c1ccc(Br)cc1)S(=O)(=O)c1ccc(Br)cc1)c1ccc(Br)cc1 |
| 50 µM | 50 µM | O=C(/C(=C\c1ccccc1OCc1ccccc1)Sc1ccccc1Cl)c1ccccc1Cl |
| 1 µM | 1 µM | Cc1ccc(CS(=O)(=O)/C(=C/c2cc(C)ccc2C)C(=O)c2ccc(Cl)cc2)cc1 |
| 25 µM | 25 µM | Cc1ccsc1/C=C(\C(=O)c1ccc(Cl)cc1)S(=O)(=O)Cc1ccc(Cl)cc1 |
| 10 µM | 25 µM | Cc1ccc(/C=C(\C(=O)c2ccc([N+](=O)[O-])cc2)S(=O)(=O)Cc2ccc(Cl)cc2)s1 |
| 10 µM | 10 µM | Cc1ccc(CS/C(=C/c2ccccc2Br)C(=O)c2ccc(Cl)cc2)cc1 |
| 10 µM | 10 µM | Cc1ccc(C)c(/C=C(\C(=O)c2ccc(Cl)cc2)S(=O)(=O)Cc2ccc(Cl)cc2)c1 |
| 1 µM | 1 µM | O=C(/C(=C\c1c[nH]c2ccccc12)SCc1ccc(F)cc1)c1ccc(Cl)cc1 |
| 1 µM | 10 µM | CC(=O)Nc1ccc(/C=C(/SCc2ccc(F)cc2)C(=O)c2ccc(C(=O)O)cc2)cc1[N+](=O)[O-] |
| > 100 µM | > 100 µM | O=C(/C(=C\c1c(O)cc(O)cc1O)Sc1ccccc1Br)c1ccc(Cl)cc1 |
| 1 µM | 1 µM | O=C(/C(=C\c1ccccc1OCc1ccccc1)S(=O)(=O)c1ccc(Br)cc1)c1ccc(Cl)cc1 |
| 50 µM | 50 µM | O=C(/C(=C\c1c[nH]c2ccccc12)S(=O)(=O)Cc1ccc(F)cc1)c1ccc(Cl)cc1 |
| 25 µM | 25 µM | COc1ccccc1/C=C(\C(=O)c1ccc(Br)cc1)S(=O)(=O)Cc1ccc(F)cc1 |
| 50 µM | 50 µM | O=C(/C(=C\c1c(O)cc(O)cc1O)S(=O)(=O)c1ccccc1Br)c1ccc(Cl)cc1 |
| 50 µM | > 100 µM | O=C(/C(=C\c1ccc(O)cc1O)S(=O)(=O)c1ccccc1Br)c1ccc(Br)cc1 |
| > 100 µM | > 100 µM | O=C(/C(=C\c1c(O)cc(O)cc1O)S(=O)(=O)c1ccc(Br)cc1)c1ccc(Cl)cc1 |
| 1 µM | 10 µM | COc1ccc(/C=C(\C(=O)c2ccc(Br)cc2)S(=O)(=O)c2ccc(Br)cc2)c(F)c1 |
| 25 µM | > 100 µM | COc1cc(OC)c(/C=C(/Sc2ccc(C)cc2)C(=O)c2ccc(Cl)cc2)c(OC)c1 |

| GI50 (K562) | GI50 (DU-145) | SMILES |
| --- | --- | --- |
| 10 µM | > 100 µM | O=C(/C(=C\c1ccc(Br)cc1)S(=O)(=O)c1ccc(Br)cc1)c1ccccc1O |
| 1 µM | 1 µM | Cc1ccc(S(=O)(=O)/C(=C/c2ccc(Cl)cc2)C(=O)c2ccc(Cl)cc2)cc1 |
| 1 µM | 1 µM | O=C(/C(=C\c1ccc(F)cc1F)Sc1ccc(Br)cc1)c1ccc(Cl)cc1 |
| 50 µM | > 100 µM | Cc1ccc(S(=O)(=O)/C(=C/c2c(F)c(F)c(F)c(F)c2F)C(=O)c2ccc(Cl)cc2)cc1 |
| 1 µM | 10 µM | CN1CCN(c2ccc(/C=C(/SCc3ccc(Br)cc3)C(=O)c3ccc(C(=O)O)cc3)cc2[N+](=O)[O-])CC1 |
| 1 µM | 1 µM | Cc1ccc(C)c(/C=C(\C(=O)c2ccc(Cl)cc2)S(=O)(=O)c2ccc(Br)cc2)c1 |
| 10 µM | 10 µM | Cc1ccc(S/C(=C/c2ccc(Oc3ccccc3)cc2)C(=O)c2ccc(Cl)cc2)cc1 |
| 1 µM | 10 µM | O=C(C(=Cc1ccc(Br)cc1)SCc1ccccc1Cl)c1ccc(Cl)cc1 |
| 1 µM | 10 µM | O=C(/C(=C\c1ccc([N+](=O)[O-])c(O)c1)SCc1ccc(Br)cc1)c1ccc(Br)cc1 |
| 1 µM | 1 µM | COc1ccccc1/C=C(\C(=O)c1ccc(Cl)cc1)S(=O)(=O)Cc1ccc(Cl)c(Cl)c1 |
| 50 µM | > 100 µM | O=C(/C(=C\c1ccc(O)c([N+](=O)[O-])c1)SCc1ccc(Br)cc1)c1ccc(O)cc1O |
| 10 µM | 25 µM | CC(=O)Oc1ccc(/C=C(\C(=O)c2ccc(Cl)cc2)S(=O)(=O)c2ccc(C)cc2)cc1 |
| 25 µM | 25 µM | Cc1ccc(CS/C(=C/c2cccc(Cl)c2Cl)C(=O)c2ccc(Cl)cc2)cc1 |
| 1 µM | 10 µM | CCOc1ccc(/C=C(\C(=O)c2ccc(Cl)cc2)S(=O)(=O)Cc2ccccc2Cl)cc1OC |
| 1 µM | 1 µM | COc1ccc(/C=C(/Sc2ccc(C)cc2)C(=O)c2ccc(Cl)cc2)cc1 |
| 1 µM | 25 µM | CCOc1ccc(/C=C(/SCc2ccc(Cl)c(Cl)c2)C(=O)c2ccc(Cl)cc2)cc1OC |
| > 100 µM | 25 µM | Cc1ccc(CS(=O)(=O)/C(=C/c2c[nH]c3ccccc23)C(=O)c2ccc(Cl)cc2)cc1 |
| 1 µM | 1 µM | COc1ccccc1/C=C(/SCc1ccc(Cl)cc1)C(=O)c1ccc(Cl)cc1 |
| 1 µM | 1 µM | Cc1ccc(S(=O)(=O)/C(=C/c2ccccc2OCc2ccccc2)C(=O)c2ccc(Br)cc2)cc1 |
| 1 µM | – | COc1ccc(/C=C(/SCc2ccc(Cl)cc2)C(=O)c2ccc(Cl)cc2)cc1O |
| 1 µM | – | O=C(/C(=C\c1ccc(F)cc1)Sc1ccc(Br)cc1)c1ccc(Br)cc1 |
| 10 µM | – | O=C(/C(=C\c1ccc(F)c([N+](=O)[O-])c1)Sc1ccc(Cl)cc1)c1ccc(Cl)cc1 |
| 1 µM | – | O=C(/C(=C\c1ccc(F)c([N+](=O)[O-])c1)SCc1ccc(Br)cc1)c1ccc(C(F)(F)F)cc1 |
| – | 10 µM | COc1cccc(OC)c1/C=C(\C(=O)c1ccc(Br)cc1)S(=O)(=O)c1ccc(Br)cc1 |
